Activity calls are given as the source filed them. The rule behind the calls is not given here.
Tests used:
[1] = system: brain; test: Induction of actin assembly in bovine brain cells by turbidimetric assay; format: cell-based; settings: Bos taurus
[2] = molecular target: Dual specificity protein phosphatase 3 (Homo sapiens) (UniProt P51452); test: Inhibition of VHR expressed in Escherichia coli BL21([…])
Method in brief: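 VHR dual-specificity phosphatase overexpressed in E. coli BL21(DE3). Assays run in triplicate. Compounds tested at 100 µg/mL (some at 30 µg/mL). References were tautomycin at 30 ng/mL and RK-682 at 10 µg/mL.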

[3] = system: brain; test: Induction of microtubule assembly in bovine brain cells by turbidimetric assay; format: cell-based; settings: Bos taurus
Method in brief: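 Turbidity assay: microtubule protein at 2.0 mg/mL in Mes buffer incubated at 37 °C. Absorbance at 350 nm followed over time.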

[4] = Inhibition of PTP-S2
Method in brief: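 PTP-S2 overexpressed in E. coli BL21(DE3). Phosphatase assays run in triplicate. Compounds tested at 10 µg/mL, with tautomycin at 30 ng/mL as reference.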

[5] = Cytotoxicity against rat 3Y1 cells at 10 ug/ml by flow cytometry; format: cell-based
Method in brief: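 Rat normal fibroblast 3Y1 cells grown in Dulbecco's modified MEM with 10% fetal calf serum, humidified 5% CO2. Cell-cycle progression after treatment assessed by flow cytometry.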

[6] = system: 3Y1 cell line; test: Induction of morphological changes in rat 3Y1 cells by indirect immunofluorescence technique; format: functional, cell-based
Method in brief: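 3Y1 rat fibroblasts cultured in DMEM plus 10% fetal calf serum under humidified 5% CO2. Cytoskeletal changes after treatment visualized by indirect immunofluorescence microscopy.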

[7] = species on record: Homo sapiens; test: Inhibition of PP2A from human red blood cells
Method in brief: (§1)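 PP1 (rabbit skeletal muscle) and PP2A (human red blood cells), commercial enzymes. In vitro assays run in duplicate. Compounds tested at 10 µg/mL, with tautomycin at 30 ng/mL as reference.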

[8] = species on record: Oryctolagus cuniculus; test: Inhibition of rabbit muscle PP1; method in brief: as §1

Dual specificity protein phosphatase 3 (Homo sapiens), sequence (P51452 whole entry, looked up): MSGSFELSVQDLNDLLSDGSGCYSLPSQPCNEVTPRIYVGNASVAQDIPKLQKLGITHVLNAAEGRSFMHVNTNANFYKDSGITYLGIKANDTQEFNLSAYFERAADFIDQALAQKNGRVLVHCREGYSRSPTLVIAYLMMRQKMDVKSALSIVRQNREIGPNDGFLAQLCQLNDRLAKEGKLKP

Row | Activity [2] | Activity [4] | Activity [7] | Activity [8] | SMILES | Activity [1] | Activity [3] | Activity [5] | Activity [6]
1 | inactive | inactive | inactive | inactive | CC[C@@H]1C=CC(=O)O[C@@H]1[C@H](C)C[C@@H](C)[C@@H](O)C[C@H](O)/C=C\C=C/c1cccc(O)c1Cl [BITUNGOLIDE A] | inactive | inactive | Active | inactive
2 | inactive | inactive | inactive | inactive | CC[C@@H]1C=CC(=O)O[C@@H]1[C@H](C)C[C@@H](C)[C@@H](O)C[C@H](O)/C=C\C=C\c1cccc(O)c1Cl [BITUNGOLIDE C] | inactive | inactive | Active | inactive
3 | inactive | inactive | inactive | inactive | CC[C@@H]1C=CC(=O)O[C@@H]1[C@H](C)CC[C@@H](O)C[C@H](O)/C=C/C=C/c1ccccc1 [BITUNGOLIDE F] | inactive | inactive | Active | inactive

Further lines, the compound ahead of its results:

Row | SMILES | Activity [2] | Activity [4] | Activity [7] | Activity [8] | Activity [1] | Activity [3] | Activity [5] | Activity [6]
4 | CC[C@@H]1C=CC(=O)O[C@@H]1[C@H](C)C[C@@H](C)[C@@H](O)C[C@H](O)/C=C/C=C/c1cccc(O)c1Cl [BITUNGOLIDE B] | inactive | inactive | inactive | inactive | inactive | inactive | Active | inactive
5 | CC[C@@H]1C=CC(=O)O[C@@H]1[C@H](C)C[C@@H](C)[C@@H](O)C[C@H](O)/C=C/C=C\c1cccc(O)c1Cl [BITUNGOLIDE D] | inactive | inactive | inactive | inactive | inactive | inactive | Active | inactive
6 | CC[C@@H]1C=CC(=O)O[C@@H]1[C@H](C)C[C@@H](C)[C@@H](O)C[C@H](O)/C=C/C=C/c1ccccc1 [BITUNGOLIDE E] | inactive | inactive | inactive | inactive | inactive | inactive | Active | inactive

From ChEMBL document CHEMBL1137814, “Bitungolides A-F, new polyketides from the Indonesian sponge Theonella cf. swinhoei” (J Nat Prod, 2002)
